For 71 compounds, cytotoxicity results are on record in ChEMBL document CHEMBL4513216, “Probing the Open Global Health Chemical Diversity Library for Multistage-Active Starting Points for Next-Generation Antimalarials” (ACS Infect Dis, 2020).

SMILES strings stand for the structures.

This data set is described as follows: Toxicity liver stage against HepG2, at 10uM. Format: cell-based. Details: test concentration 10 uM, cell line HepG2-A16-CD81EGFP. The settings on record: human, HepG2-A16-CD81EGFP cells; read-out: INHIBITION
The method in brief:
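Uninfected HepG2-A16-CD81EGFP cells, 3 × 10^3 per well, 1536-well, plated on prespotted compound at 10 μM final, parasite-free screening media added to match infected plates; puromycin 10 μM positive, DMSO 0.5% negative; run in parallel with 48 h PbLuc assay at 37 °C, 5% CO2; viability by CellTiter-Glo luminescence, normalized to controls.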
Consider `O=C(NC[C@H]1OC[C@@H](NCc2ccccc2)[C@@H]1O)Nc1ccc(F)cc1`, for which the cytotoxicity at 10 µM is -10.8%.

For `CN1CCC(N[C@@H]2CO[C@H](CNC(=O)c3cccs3)[C@H]2O)CC1`, the cytotoxicity at 10 µM was -0.376%.

In the case of `CCN(CC)CC[C@H]1CN(C(=O)C2CCC2)CC[C@H]1CC(=O)O`, the cytotoxicity at 10 µM was determined as 1.35%.

Consider `CCN1Cc2cc(OC)ccc2N(CC(C)(C)O)CCC1=O`, for which the cytotoxicity at 10 µM is -12.2%.

On to `CC(C)NC(=O)Cc1cnc(-n2cccc2)s1`, for which the cytotoxicity at 10 µM is -4.6%.

For the compound `CCc1c(C)sc2nc3n(CCN4CCOCC4)nc(SC)n3c(=O)c12`, the cytotoxicity at 10 µM was found to be 1.09%.

Take `NC(=O)CSc1nnc2[nH]c(=O)c3c(n12)CCCC3`: the cytotoxicity at 10 µM is -4.44%.

For `COc1ccc(CN2Cc3[nH]nc(C(=O)N(C)C)c3C2)cc1`, the cytotoxicity at 10 µM was -2.48%.

In the case of `c1cnc(NC[C@H]2OC[C@@H]3CCN(Cc4ccncc4)C[C@@H]32)nc1`, the cytotoxicity at 10 µM is -4.61%.

With `O=C(C1CCOC1)N1CCN(Cc2ccncc2)c2ncccc2C1` (stereo unspecified), the cytotoxicity at 10 µM amounted to 0.617%.

Consider `CC(C)CNC(=O)c1cc2c(s1)CCN2S(C)(=O)=O`, for which the cytotoxicity at 10 µM is -0.522%.

As for `O=c1c2cn[nH]c2nc(SCCN2CCCC2)n1-c1ccccc1`, the cytotoxicity at 10 µM is -2.03%.

With `O=C(COc1coc(CN2CCCC2)cc1=O)NCc1ccccc1Cl`, the cytotoxicity at 10 µM was -0.317%.

For `O=S(=O)(Nc1cnn(C2CCOCC2)c1)c1c(F)cccc1F`, the cytotoxicity at 10 µM turned out to be 13.9%.

For the compound `Cc1ccc(C)c(NCc2nc3n(n2)CCCCC3)c1`, the cytotoxicity at 10 µM came out at 6.39%.

For the compound `CNc1[nH]nc(N)c1NC(=O)c1ccccc1`, the cytotoxicity at 10 µM was determined as 9.96%.

Consider `Cc1nn(C)c2cnn(Cc3ccc(C(=O)NCC4CCCO4)o3)c12` (stereo unspecified), for which the cytotoxicity at 10 µM came to 9.37%.

Regarding `COCCC(=O)N1CCOCC(Cc2ccc3c(ccn3C)c2)C1` (stereo unspecified), the cytotoxicity at 10 µM was 6.66%.

`CN(C)c1cncc(C2CCCN(c3cnccn3)C2)n1` (stereo unspecified): the cytotoxicity at 10 µM came out at 2.45%.

With `O=C1CC2(CCN(C(=O)c3ccccn3)C2)Nc2ccccc2N1` (stereo unspecified), the cytotoxicity at 10 µM came out at 10.9%.

On to `CCn1cnc2c(c(Br)nn2C)c1=O`, for which the cytotoxicity at 10 µM is 4.37%.

`CCN(CC(C)C#N)C(=O)CNc1cc(Cl)ccc1C(N)=O` (stereo unspecified): the cytotoxicity at 10 µM amounted to 17.6%.

For the compound `Cc1oc(C(=O)Nc2ccccc2F)cc1S(N)(=O)=O`, the cytotoxicity at 10 µM is -1.07%.

`Cc1noc(C)c1C(=O)N(C)C(C)c1ccncc1` (stereo unspecified): the cytotoxicity at 10 µM is 0.66%.

Turning to `COc1c(F)cc(NC(=O)N2CCC(CSC)C2)cc1F` (stereo unspecified), the cytotoxicity at 10 µM worked out at 10.2%.

Take `O=C(Cc1csc(Cc2ccccn2)n1)NCCCN1CCCC1=O`: the cytotoxicity at 10 µM is -6.29%.

Consider `COCc1cccc(C(=O)N2CCN(C3=NCC(C)(C)S3)CC2)c1`, for which the cytotoxicity at 10 µM was 4.65%.

Take `Cc1ccc(C(=O)Nc2ccc(N3CCC(O)CC3)c(C#N)c2)s1`: the cytotoxicity at 10 µM was -5.71%.

For `c1csc(-c2nc(CN3CCCC3Cn3cccn3)co2)c1` (stereo unspecified), the cytotoxicity at 10 µM turned out to be 11.1%.

`CC(C)C(=O)NC1CCN(CCO)CC1`: the cytotoxicity at 10 µM is -8.84%.

As to `Cc1ccc(CC(=O)NCC(Cc2ccc(F)cc2)C(N)=O)cn1` (stereo unspecified), the cytotoxicity at 10 µM amounted to 12%.

For the compound `COCCOCC(=O)NC(C#N)c1ccccc1C` (stereo unspecified), the cytotoxicity at 10 µM was -1.65%.

Consider `COc1ccc(OCC(=O)NS(=O)(=O)c2ccc(Cl)s2)cc1`, for which the cytotoxicity at 10 µM was determined as 14.1%.

Consider `CN(C)C(CNCc1nc(-c2ccsc2)no1)c1ccsc1` (stereo unspecified), for which the cytotoxicity at 10 µM was -1.63%.

Regarding `Cc1nc2ccccc2n1CCNCc1cccc(C#N)c1`, the cytotoxicity at 10 µM is -0.591%.

For the compound `N#Cc1c(F)cccc1N1CCC(C(=O)Nc2nccs2)CC1`, the cytotoxicity at 10 µM is 0.329%.

For `Cc1ccc2cccc(S(=O)(=O)N(C)CC3CCN(C)CC3)c2n1`, the cytotoxicity at 10 µM was -1.6%.

As to `COc1ccc(Br)cc1CN(C)c1nc2c(cnn2C)c(=O)[nH]1`, the cytotoxicity at 10 µM was 48.1%.

With `CNC(=O)N1C[C@H]2N(c3ncccn3)CCC[C@@]2(C(=O)NCC2CC2)C1`, the cytotoxicity at 10 µM is -101%.

On to `COCC(=O)N1CCC2(CCCN(Cc3ccc(Cl)cc3)CC2)CC1`, for which the cytotoxicity at 10 µM is -0.153%.

For the compound `CN(C)CCn1ccnc1C1CCCN(c2ncc(Cl)cc2F)C1` (stereo unspecified), the cytotoxicity at 10 µM was -1.75%.

On to `CC(C)CCn1cc(C(C(=O)O)N2CCSCC2)cn1` (stereo unspecified), for which the cytotoxicity at 10 µM is -1.17%.

On to `COc1cccc(Cn2c(C)c(C)oc2=O)c1OC`, for which the cytotoxicity at 10 µM is -2.34%.

On to `CN(C)CCCn1ccnc1C1CCCN(c2ncc(Cl)cc2F)C1` (stereo unspecified), for which the cytotoxicity at 10 µM is -7.43%.

Take `Cc1nc(Cn2c(=O)cnc3ccccc32)n(C)n1`: the cytotoxicity at 10 µM was -0.825%.

In the case of `COc1cccc2c(=O)n(Cc3ccnc(C)c3)cnc12`, the cytotoxicity at 10 µM was -0.0198%.

For `CCNC(=O)[C@@H]1C[C@H](N)CN1C(=O)c1cccc(CCC(C)(C)O)c1`, the cytotoxicity at 10 µM stood at 4.61%.

Consider `CC(CN(C)Cc1cccc(-n2cccn2)c1)C(F)(F)F` (stereo unspecified), for which the cytotoxicity at 10 µM stood at 1.55%.

For the compound `CCC[C@@H]1CN(Cc2ccccc2C#N)C[C@H]1NC(C)=O`, the cytotoxicity at 10 µM was -3.92%.

In the case of `CC(C(=O)O)N1CC2(CCC1=O)CCN(CCc1ccccc1)CC2` (stereo unspecified), the cytotoxicity at 10 µM was -0.503%.

In the case of `Cc1[nH]c2c(F)cccc2c1CC(=O)NC1CCCCNC1=O` (stereo unspecified), the cytotoxicity at 10 µM is 19.1%.

For `COCCN(C)C[C@@H]1CN(Cc2ccnc3ccccc23)C[C@@H]1CO`, the cytotoxicity at 10 µM is -6.33%.

On to `Cc1cn[nH]c1C1CCCCN1C(=O)CCN1CCCCCC1` (stereo unspecified), for which the cytotoxicity at 10 µM turned out to be 5.7%.

As to `CC(C)(C)c1nc(CN2CCCN(Cc3cccs3)CC2)no1`, the cytotoxicity at 10 µM was 6%.

With `O=C(c1cc(Cl)ccc1F)N1CCCC1Cn1cccn1` (stereo unspecified), the cytotoxicity at 10 µM worked out at 8.36%.

Take `COc1cccc(OCC(=O)NS(=O)(=O)c2ccc(Br)s2)c1`: the cytotoxicity at 10 µM was -16.1%.

Consider `Cc1cnn(CCNCC(=O)NCC2(c3ccccc3)CC2)c1`, for which the cytotoxicity at 10 µM amounted to 5.58%.

Take `CN(C)c1cc(C(=O)N2CCCCC2Cn2cccn2)ccn1` (stereo unspecified): the cytotoxicity at 10 µM was -23%.

`Cc1nc2ccccc2nc1CN1CCCC1Cn1cccn1` (stereo unspecified): the cytotoxicity at 10 µM was -31.4%.

`CS(=O)(=O)c1ccc(CNC(=O)NCC2CCOC2)cc1` (stereo unspecified): the cytotoxicity at 10 µM is -9.22%.

For the compound `COc1ccc(COCC(O)CNC(=O)c2cc(C)cc(C)c2)cc1` (stereo unspecified), the cytotoxicity at 10 µM was determined as 0.385%.

For `CCCc1nc(CN2CCN(Cc3noc(CCC)n3)CC2)no1`, the cytotoxicity at 10 µM was -0.914%.

Consider `CCc1n[nH]c(C2CN(C(=O)c3nc(C)n4ccccc34)CCO2)n1` (stereo unspecified), for which the cytotoxicity at 10 µM was -11.2%.

On to `COc1ccc(C)cc1CSCCn1nc2ccccn2c1=O`, for which the cytotoxicity at 10 µM was 1.03%.

Consider `CC(C)N(C)Cc1cnc2n1CCN(Cc1ccc(F)cc1)C2`, for which the cytotoxicity at 10 µM worked out at 1.44%.

Turning to `O=C(CN1CC(c2nc(-c3ccco3)no2)C1)NCC1CCCO1` (stereo unspecified), the cytotoxicity at 10 µM stood at 2.21%.

Regarding `CCN1CC[C@@]2(C(=O)N3CCOCC3)CCN(S(=O)(=O)CC)CC[C@@H]12`, the cytotoxicity at 10 µM was 8.92%.

As for `Cc1nn(C)c(C)c1S(=O)(=O)N1CC[C@H]2O[C@@H](C)C[C@H]2C1`, the cytotoxicity at 10 µM was determined as 2.79%.

As to `CN(C)C(=O)CN1CCC2(CC1)COc1ccccc1S(=O)(=O)N(C)C2`, the cytotoxicity at 10 µM is -0.259%.

`O=C(NCCc1cccs1)[C@H]1CO[C@H]2CCN(CC3CC3)C[C@H]2C1`: the cytotoxicity at 10 µM was -103%.

As for `CCN1C[C@@H]2[C@@H](OC)CCN(S(=O)(=O)c3ccccc3)[C@@H]2C1`, the cytotoxicity at 10 µM is -2.7%.
